The values below come from ChEMBL document CHEMBL4024713, “Novel aryl piperazines for alleviation of 'andropause' associated prostatic disorders and depression” (Eur J Med Chem, 2017).

pEC50: −log10 of the molar value. Some results are limits rather than exact numbers.

The subject of one data set is Serum. Description: Volume of distribution at steady state in Sprague-Dawley rat serum at 10 mg/kg, po administered as single dose by LC-MS/MS analysis. The following applies: in vivo. It counts as ADME, organism-based. The gist of the method:
(§1)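 Male Sprague Dawley rats (250 ± 25 g), fasted overnight (12-16 h), n = 3 per time point; single 10 mg/kg dose orally by feeding needle, or iv from DMSO solution. Serum, prostate and hypothalamus collected up to 48 h post oral dose; hypothalamus from three rats pooled. LC-MS/MS (MRM, phenacetin internal standard), linear 5-400 ng/mL; noncompartmental and compartmental analysis.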

Data set [1] relates to Rattus norvegicus. Put plainly: Anti-androgenic activity in citral-induced prostatic hyperplasia Sprague-Dawley rat model assessed as prostate weight at 10 mg/kg, po administered once daily coadministered with citral for 21 days measured 24 hrs last post dose (reference value: 100%). It counts as functional. The gist of the method: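 Adult male Sprague-Dawley rats (250-280 g, n = 5), citral 100 mg/kg orally once daily for 28 days. From day 8, compound or flutamide at 10 mg/kg orally once daily for the remaining 21 days. Prostate weight is expressed relative to the citral group (100%). Prostates fixed in 10% formalin; 5 μ sections stained with H&E, examined by light microscopy.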

A short description of data set [2]: AUClast in Sprague-Dawley rat prostate at 10 mg/kg, po administered as single dose by LC-MS/MS analysis. As to conditions: in vivo. Format: ADME, organism-based, Prostate gland. The gist of the method: as §1
Data set [3] in a line: Half life in Sprague-Dawley rat serum at 10 mg/kg, po administered as single dose by LC-MS/MS analysis. It counts as ADME, organism-based. In short, it runs like this:
as §1

A further data set concerns Mus musculus. Description: Toxicity in Swiss albino mouse assessed as latency time to fall at 20 mg/kg, po measured at 1 hr interval for 4 hrs by rotarod test. As to conditions: in vivo. It counts as organism-based. The gist of the method:
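Mice trained on the rotarod (5 to 10 rpm), 2 min trials, 3 per day for two days. On day 3, tested before oral dosing and at 1, 2, 3 and 4 h after, recording latency to fall.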
(The rotarod test checks motor coordination on a turning rod.)

Data set [4] in a line: Cmax in Sprague-Dawley rat hypothalamus at 10 mg/kg, po administered as single dose by LC-MS/MS analysis. It counts as ADME, organism-based. Also noted: dose 10 mg/kg, route oral. The gist of the method:
as §1

Data set [5] is described as follows: Cmax in Sprague-Dawley rat prostate at 10 mg/kg, po administered as single dose by LC-MS/MS analysis. Format: ADME, organism-based, Prostate gland. Also noted: dose 10 mg/kg, route oral. In short, it runs like this: as §1
The nature of data set [6]: Cmax in Sprague-Dawley rat serum at 10 mg/kg, iv administered as single dose by LC-MS/MS analysis. Format: ADME, organism-based. The arrangement: dose 10 mg/kg, route intravenous. The gist of the method:
as §1

Data set [7] can be described thus: Clearance in Sprague-Dawley rat prostate at 10 mg/kg, po administered as single dose by LC-MS/MS analysis. Format: ADME, organism-based, Prostate gland. The following applies: in vivo. The gist of the method:
as §1

A further data set relates to DU-145. Put plainly: Cytotoxicity against human DU145 cells after 24 hrs by MTT assay. It counts as functional, cell-based. The following applies: DU-145, 24 h. (In general: Formazan colour is commonly taken as a measure of viable cells.)
A short description of data set [8]: Cmax in Sprague-Dawley rat serum at 10 mg/kg, po administered as single dose by LC-MS/MS analysis. It counts as ADME, organism-based. Also noted: dose 10 mg/kg, route oral. The gist of the method: as §1
In data set [9] the test system is Rattus norvegicus. Description: Toxicity in citral-induced prostatic hyperplasia Sprague-Dawley rat model assessed as effect on testis weight at 10 mg/kg, po administered once daily coadministered with citral for 21 days measured 24 hrs last post dose. It counts as organism-based. As to conditions: in vivo.
A short description of data set [10]: Tmax in Sprague-Dawley rat serum at 10 mg/kg, po administered as single dose by LC-MS/MS analysis. It counts as ADME, organism-based. In short, it runs like this:
as §1

Data set [11] deals with Rattus norvegicus. Put plainly: Toxicity in citral-induced prostatic hyperplasia Sprague-Dawley rat model assessed as effect on epididymis weight at 10 mg/kg, po administered once daily coadministered with citral for 21 days measured 24 hrs last post dose. It counts as organism-based. As to conditions: in vivo.
The nature of data set [12]: Half life in Sprague-Dawley rat prostate at 10 mg/kg, po administered as single dose by LC-MS/MS analysis. Format: ADME, organism-based, Prostate gland. The gist of the method: as §1
The nature of data set [13]: Tmax in Sprague-Dawley rat hypothalamus at 10 mg/kg, po administered as single dose by LC-MS/MS analysis. It counts as ADME, organism-based. In short, it runs like this: as §1
The nature of data set [14]: Tmax in Sprague-Dawley rat prostate at 10 mg/kg, po administered as single dose by LC-MS/MS analysis. Format: ADME, organism-based, Prostate gland. The gist of the method:
as §1

Data set [15] deals with Rattus norvegicus. Put plainly: Toxicity in citral-induced prostatic hyperplasia Sprague-Dawley rat model assessed as effect on seminal vesicle weight at 10 mg/kg, po administered once daily coadministered with citral for 21 days measured 24 hrs last post dose. Format: organism-based. As to conditions: in vivo.
Data set [16] in a line: Clearance in Sprague-Dawley rat serum at 10 mg/kg, iv administered as single dose by LC-MS/MS analysis. It counts as ADME, organism-based. In short, it runs like this: as §1

In turn, `c1ccc(N2CCN(CCCN3CCN(c4ccccn4)CC3)CC2)nc1` had a Vdss with Serum of 23.7 L/kg. In addition, the Activity in the data set on Rattus norvegicus [1] is reported as 53.8%; in the data set with Rattus norvegicus [9], “Non-Toxic”; in the data set with Rattus norvegicus [11] it was “Non-Toxic”; in the data set with Rattus norvegicus [15] it was “Non-Toxic”. Besides, the AUClast in [2] was found to be 10.7 µg·h/g. Moreover, the values for the half-life in data set [3] and in data set [12] were 5.4 h and 155 h, respectively. Further, in the data set with Mus musculus, the Time is 120 s. Moreover, the Cmax is 461 ng/g in [4], 572 ng/g in data set [5], 520 ng/mL in data set [6] and 329 ng/mL in [8]. Besides, the CL in data set [7] came out at 0.3 g/h/kg. For the same compound, the negative-log EC50 (pEC50) with DU-145 is < 4.10. The Tmax in [10] was 1 h; in [13], 1 h; in data set [14], 4 h. The same compound gave a clearance in [16] of 68.3 mL/min/kg.

One may read the half-life as the time needed for the level to fall by half in the phase considered. Usually Cmax stands for the maximum level reached in the sampled fluid or tissue. By pEC50 is commonly meant the negative decadic logarithm of the EC50, by convention in mol/L. The low end stands for a large EC50, the high end for a small EC50. The Tmax is the time from dosing to the highest level. Broadly, the clearance is the rate of elimination divided by the concentration. A high value points to efficient removal.
